# Experimental data reported in ChEMBL document CHEMBL1122651, “5-Aryl-3-azabicyclo[3.2.0]heptan-6-one ketals, compounds with morphine-like analgesic activity” (J Med Chem, 1984).
# Legend:
# [1] = test system: Rattus norvegicus; assay: Analgesic activity of intraperitoneally administered compound was determined by the inflamed rat-paw reversal of abnormal (three-legged) gait; 8/10 Active; format: functional; details: ip
# In short: (§1)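 Rats with an inflamed paw and abnormal three-legged gait, dosed with compound or vehicle. Reversal of the abnormal gait is scored. A reduction of abnormal gait of at least 50% counts as a positive analgesic response. ED50 and 95% confidence limits by Finney's linear arc sine transformation.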
# [2] = organism: Rattus norvegicus; assay: animal or person; details: po
# [3] = organism: Rattus norvegicus; details: Brain, at 0.78 µM
# [4] = organism: Rattus norvegicus; details: Brain, at 25 µM
# [5] = organism: Rattus norvegicus; assay: (§2) Concentration of drug required to inhibit the stereospecific binding of [3H]naloxone (5 nM) to homogenates of rat brain minus cerebellum in the presence of 100 mM NaCl
# [6] = test system: Rattus norvegicus; assay: Analgesic activity of subcutaneously administered compound was determined by the inflamed rat-paw reversal of abnormal (three-legged) gait; 0.06-2.0; details: sc
# [7] = organism: Rattus norvegicus; assay: Concentration of drug required to inhibit the stereospecific binding of [3H]-naloxone (5 nM) to homogenates of rat brain minus cerebellum in the absence of 100 mM NaCl; format: functional, organism-based
# [8] = test system: Rattus norvegicus; assay: Analgesic activity of intraperitoneally administered compound was determined by the inflamed rat-paw reversal of abnormal (three-legged) gait; format: functional; details: ip; in short: as §1
# [9] = test system: Rattus norvegicus; assay: Analgesic activity of intraperitoneally administered compound was determined by the inflamed rat-paw reversal of abnormal (three-legged) gait; 4/4 Active; format: functional; details: ip; in short: as §1
# [10] = organism: Rattus norvegicus; assay: Ability to displace [3H]naloxone binding from homogenates of rat brain minus cerebellum at the concentration of 0.78 uM
# In short: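 Competition binding of [3H]naloxone to rat brain homogenate with cerebellum removed. Pert–Snyder procedure as modified by Ong et al. Percent inhibition of stereospecific binding read at a single drug concentration of 0.78 μM.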
# [11] = organism: Rattus norvegicus; assay: as §2; format: functional
# In short: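 Displacement of [3H]naloxone (5 nM) from stereospecific sites in rat brain homogenate (minus cerebellum), run with 100 mM NaCl added. Eight displacing ligand concentrations, each analysis in triplicate. Value is the drug concentration giving 50% inhibition of binding.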
# [12] = test system: Rattus norvegicus; assay: Analgesic activity of intraperitoneally administered compound was determined by the inflamed rat-paw reversal of abnormal (three-legged) gait; R (reject) highest dose tested inactive; format: functional; details: ip; in short: as §1
# [13] = test system: Rattus norvegicus; assay: Analgesic activity of perorally administered compound was determined by the inflamed rat-paw reversal of abnormal (three-legged) gait; format: functional; details: po; in short: as §1
Compound,inhibition [4],IC50 [7],IC50 [11],also measured
COc1cccc(C23CN(C)CC2CC32OCC(C)(C)CO2)c1.O=C(O)/C=C/C(=O)O (stereo not drawn),–,–,–,ED50 [1]: < 25 mg/kg
CN1CC[C@]23c4c5ccc(O)c4O[C@H]2[C@@H](O)C=C[C@H]3[C@H]1C5.CN1CC[C@]23c4c5ccc(O)c4O[C@H]2[C@@H](O)C=C[C@H]3[C@H]1C5.O=S(=O)(O)O,100%,74 nM,–,ED50 [2]: 35 mg/kg; inhibition [3]: 97%; IC50 [5]: 380 nM; ED50 [6]: 0.4 mg/kg
COc1cccc(C23CNCC2CC3(OC)OC)c1 (stereo not drawn),–,–,–,ED50 [8]: > 25 mg/kg
COC1(OC)CC2CN(C)CC21c1ccccc1 (stereo not drawn),62%,–,–,ED50 [9]: < 25 mg/kg; inhibition [10]: 13%
COc1ccc2c3c1O[C@H]1[C@@H](O)C=C[C@H]4[C@@H](C2)N(C)CC[C@@]341 [CODEINE],–,2600 nM,22000 nM,–
COC1(OC)CC2CN(C)CC21c1ccc(C)cc1 (stereo not drawn),62%,–,–,inhibition [10]: 11%; ED50 [12]: 25 mg/kg
COC1(OC)CC2CN(C)CC21c1cccc(O)c1 (stereo not drawn),99%,61 nM,579 nM,inhibition [3]: 85%; ED50 [8]: ~3 mg/kg
COc1cccc(C23CN(C)CC2CC3(OC)OC)c1 (stereo not drawn),61%,9920 nM,62500 nM,inhibition [10]: 7%; ED50 [13]: 4 mg/kg
C=CCN1CC[C@]23CCCC[C@H]2[C@H]1Cc1ccc(O)cc13 [LEVALLORPHAN],–,9 nM,34 nM,–
COc1cccc(C23CN(C)CC2CC3=O)c1 (stereo not drawn),22%,–,–,inhibition [3]: 12%; ED50 [12]: 25 mg/kg
C=CCN1CC[C@]23c4c5ccc(O)c4O[C@H]2C(=O)CC[C@@]3(O)[C@H]1C5 [NALOXONE],–,46 nM,42 nM,–
